Bioassay records (PubChem)
AHR act: AHR activators, primary screen, cell-based, luminescence, luciferase reporter, human | hit rate 2.5% among 320,000 | activation, % at 5 µM | AHR-responsive luciferase reporter cells; in the data active = activation above about 47%;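 note: 0% = vehicle wells and 100% = reference agonist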
CTSL1 counter: Fasciola hepatica cathepsin L1 inhibitors, primary screen, counter-screen for PFM18AAP inhibitor project, biochemical, QFRET, fluorogenic peptide substrate | inhibition, % at 5.96 µM | hit rate 0.49% among 300,000 | AID 1906, 2009 | recombinant F. hepatica cathepsin L1, Z-Leu-Arg-MCA fluorescence;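 active = inhibition above the mean of all tested compounds plus 3 SD, set per screening campaign, cut at about 17% in these data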;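 note: 0% = plate median of test compound wells and 100% = 1 µM Z-Phe-Ala-diazomethylketone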
FXN GAA850 act: FXN promoter activators, primary screen, cell-based, luciferase luminescence, HEK293 lucGAA850 | hit rate 0.56% among 360,000 | activation, % at 6 µM | HEK293 lucGAA850 FXN promoter luciferase reporter, 24 h; percent of 10 µM SAHA response;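 active = activation above the average of all compounds screened plus 3 SD, cutoff fixed separately per campaign, cut at about 7.5% in these data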;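 note: 0% = DMSO wells and 100% = 10 µM SAHA wells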
SENP1 inh: human SENP1 catalytic domain inhibitors, primary screen, biochemical, FRET, uHTS; Sentrin-specific protease 1 (Homo sapiens), Q9P0U3; recombinant SENP1 catalytic domain, CyPet-SUMO1-YPet FRET cleavage; inhibition, % at 10 µM; hit rate 0.21% among 360,000; AID 624204, 2012;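 active = inhibition at least 30% at 10 µM, raw YFP signal under a set limit, fluorescence ratio 0.5 to 1.5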;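 note: 0% = enzyme with DMSO and 100% = no enzyme wells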
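Compound: 10 µM single point, 0.5% DMSO; Test system: hSENP1 catalytic domain, recombinant; Timing: 50 min reaction at room temperature; Technique: FRET, CFP and YFP emission; Control set: no-enzyme wells low, DMSO-plus-enzyme wells high control.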
M18AAP inhibitor: PfM18AAP inhibitors, malaria aminopeptidase, primary screen, biochemical, QFRET, recombinant enzyme. M18 aspartyl aminopeptidase (Plasmodium falciparum 3D7). H-Glu-NHMec fluorogenic cleavage. inhibition, % at 7.35 µM. hit rate 1.2% among 290,000. AID 1822, 2009;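 active = inhibition above the campaign mean inhibition over all tested compounds plus 3 SD, cut at about 28% in these data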;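 note: 0% = plate median of test compound wells and 100% = 2 mM ZnCl2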
HDAC3 inhib: HDAC3 deacetylase inhibitors, primary screen, biochemical, fluorescence, cell-free homogeneous | recombinant HDAC3, fluorogenic peptide/trypsin coupled | inhibition, % at 8.3 µM | hit rate 0.15% among 320,000 | AID 2718, 2010; in the data active = inhibition above about 26%, passing the limit was not always enough
Target sequence (O15379 whole entry, looked up): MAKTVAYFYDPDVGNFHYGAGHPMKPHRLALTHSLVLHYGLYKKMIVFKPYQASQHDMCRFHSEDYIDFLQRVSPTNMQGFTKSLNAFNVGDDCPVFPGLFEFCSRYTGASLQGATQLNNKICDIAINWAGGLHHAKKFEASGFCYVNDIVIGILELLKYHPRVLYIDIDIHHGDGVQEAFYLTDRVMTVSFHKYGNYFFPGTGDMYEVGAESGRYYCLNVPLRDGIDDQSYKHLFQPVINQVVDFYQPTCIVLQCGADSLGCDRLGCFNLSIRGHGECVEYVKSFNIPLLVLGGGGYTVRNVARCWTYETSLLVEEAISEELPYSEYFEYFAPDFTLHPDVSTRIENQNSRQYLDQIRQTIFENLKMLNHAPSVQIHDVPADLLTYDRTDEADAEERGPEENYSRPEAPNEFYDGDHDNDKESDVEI
Starred values were filed as active, the others as inactive; ? = inconclusive; . = no result shown. The list is not random: actives were taken first. Their share in the collection is about 4.2%.

SMILES	AHR act	CTSL1 counter	FXN GAA850 act	SENP1 inh	M18AAP inhibitor	HDAC3 inhib
COc1ccccc1Nc1ncnc2c1cnn2-c1cccc(C)c1	51*	9	1	2	5	0
Cc1ccc(/C=N/NC(=O)c2ccncc2)cc1	7	-6	1	0	-14	1
Cc1nnc(N/N=C/c2ccccc2F)n1N	19	0	0	4	8	8
Fc1cccc(CNc2ncnc3cc(Cl)ccc23)c1F	49*	6	1	-20	-2	-1
O=C(NCCc1ccccc1)C(c1cccs1)N(C(=O)c1csnn1)C1CC1 (centres undefined)	58*	-8	-2	1	-1	-4
O=[N+]([O-])c1ccc(-n2nnnc2-c2ccccc2)cc1	1	-8	3	1	3	4
NS(=O)(=O)c1ccc(NS(=O)(=O)c2cccs2)cc1	2	-7	0	1	4	-5
CC(=O)Nc1sc(-c2ccccc2)nc1-c1ccccc1	1	-1	-1	1	-4	-11
CC(C)=NN/C(N)=N/C(=S)Nc1ccc(C)cc1	12	-1	-2	2	29*	-3
C[C@@H]1O[C@@H](Oc2c(-c3ccc(O)c(O)c3)oc3cc(O)cc(O)c3c2=O)[C@H](O)[C@H](O)[C@H]1O	-1	.	1	2	.	13
Cc1ccc(C(=O)N/N=C\c2ccncc2)s1	55*	2	3	0	-10	-3
Cc1cc(C)c2c(=O)cc(C(F)F)oc2c1	3	17*	0	-1	-6	2
CCCC(=O)N1CCCC1(C)C(=O)Nc1ccc(-n2cncn2)cc1 (centres undefined)	.	.	-1	1	.	.
Cc1ccc(NC(=O)CN(C)C(=O)COc2ccc(Br)cc2)cc1	.	.	0	4	.	.
CC1(C(=O)Nc2cnc3ccccc3c2)CCN1Cc1ccc(OC(F)(F)F)cc1 (centres undefined)	.	.	3	-2	.	.
O=C(Nc1cccc(F)c1)C1CCCN(C(=O)c2ccc(Cl)cc2)C1 (centres undefined)	51*	.	1	1	.	4
CC(=O)N1Cc2cc(C(=O)NCC(F)(F)F)nc(-c3cccc(-c4cc5ccccc5o4)c3)c2[C@H]1CCO	.	.	.	3	.	.
Cc1ccccc1CSc1nc2[nH]ncc2c(=O)[nH]1	47	5	3	-1	31*	-3
CCOC(=O)N(C)c1c(CC)nc2c(OCc3ccc(Cl)cc3)cccn12	.	.	-3	-2	.	.
O=C(Nc1ccc2c(c1)OCO2)c1ccc([N+](=O)[O-])cc1[N+](=O)[O-]	72*	8	1	-1	11	6
COc1ccc(NC(=O)c2oc3ccccc3c2NC(=O)C2CC2)c(OC)c1	55*	-2	0	-9	-1	-12
Cc1cc(C(F)(F)F)cc(NNC(=O)NC(=O)c2ccccc2Cl)n1	3	-2	-1	1	31*	5
Nc1cccc(Nc2nc(OC(C(F)(F)F)C(F)(F)F)nc(OC(C(F)(F)F)C(F)(F)F)n2)c1	1	7	-4	-1	-1	49*
Cc1cccc(NS(=O)(=O)c2cccc(C(=O)N3CCCC(C(F)(F)F)C3)c2)c1 (centres undefined)	3	3	-1	1	.	?
CCOC(=O)C1CCN(CC(=O)c2c(C)[nH]c3ccccc23)CC1	15	-3	-2	-3	-1	-1
SMILES	AHR act	CTSL1 counter	FXN GAA850 act	SENP1 inh	M18AAP inhibitor	HDAC3 inhib
Nc1c(Cl)cc(C2=NCCn3c2c2ccc(C(F)(F)F)cc2[n+]3[O-])cc1Cl	54*	-2	5	-1	.	1
Cc1ccc(NC(=O)c2cc(-c3ccco3)on2)cc1C	-5	21*	6	0	-2	-1
NCC(O)c1ccc(O)c(O)c1 (centres undefined)	.	.	0	1	.	.
COC1C=COC2(C)Oc3c(C)c(O)c4c(O)c(c(CN5CCN(C)CC5)c(O)c4c3C2=O)NC(=O)C(C)=CC=CC(C)C(O)C(C)C(O)C(C)C(OC(C)=O)C1C (centres undefined)	.	.	-7	32	.	.
O=C(O)c1ccc(NC2=C/C(=N/S(=O)(=O)c3cccs3)c3ccccc3C2=O)cc1	.	.	0	0	.	.
CC(C)(O)CNC(=O)C(Cc1ccccc1)N1C(=O)c2ccccc2C1=O (centres undefined)	1	3	1	1	-10	4
O=C1/C(=C\c2cccc([N+](=O)[O-])c2O)SC(=S)N1Cc1ccccc1	7	3	-3	6	4	-6
COc1ccc(-c2cc(N)n(S(=O)(=O)Cc3ccccc3)n2)c(OC)c1	62*	-3	0	0	-1	5
O=[N+]([O-])c1ccccc1N/N=C\c1ccccc1Cl	8	1	4	3	-6	1
CC(C)n1nnnc1SCC(=O)Nc1ccc2c(c1)OCO2	56*	-3	-1	-1	1	2
COc1ccc(C(=O)n2ncc(C#N)c2N)cc1	.	.	1	6	8	.
O=C(N/N=C/c1ccc(N2CCOCC2)s1)c1ccc(O)cc1	.	.	2	-74	.	.
O=C(NC(=S)Nc1cc([N+](=O)[O-])ccc1O)c1ccc2c(c1)OCO2	71*	7	-1	3	12	-4
CCN(CC(=O)Nc1ccc(OC)cc1)C(=O)c1oc2c(Cl)cccc2c1C	53*	2	1	-3	.	.
COc1ccccc1N/C(N)=N/c1nc(C(F)(F)F)cc(=O)[nH]1	50*	-1	3	-13	7	3
O=C(CNC(=O)c1ccc(Oc2ccccc2)cc1)OC1CCCCC1=O (centres undefined)	9	19*	2	-5	-10	-7
CN1CCN(c2ccccc2NC(=O)c2ccccc2F)CC1	4	-4	1	2	15	-2
O=C(CNC(=O)c1cccc(F)c1)OCC(=O)N1CCCc2ccccc21	10	20*	0	2	4	-4
Cc1nc2sc(C(c3ccco3)N3CCN(c4ccccc4F)CC3)c(O)n2n1 (centres undefined)	-2	-4	0	0	-2	0
Cc1cc(/C=C2/NC(=O)N(c3ccccc3)C2=O)c(C)n1C(C)C	8	1	-4	-42	3	1
N#C/C(=N/Nc1ccc(OC(F)(F)F)cc1)C(N)=S	54*	2	-9	-1	2	6
COc1ccc(NC(=O)COC(=O)c2ccc(OC)c(S(=O)(=O)N3CCCC3)c2)cc1OC	-1	.	1	0	.	3
Cc1cc(NC(=S)Nc2cccc3ccccc23)n[nH]1	52*	0	2	2	4	3
CCC1C(c2ccccc2)=CCC(C(=O)O)C1C (centres undefined)	.	.	3	2	.	.
Cc1ccc2nc(SCC(=O)NCc3ccco3)[nH]c2c1	77*	1	1	0	-4	3
COCCNC(=O)c1cc2c3ccccc3n(C)c2s1	49*	-2	2	-4	-3	7
